“And” between values parts separate entries of the source, which are not always exact repeats. Identical values can stand only once. Values belong to the compound of their own block, whether it stands above or below them.
Experiments:
[1] = molecular target: T1, Cytochrome P450 2B6 (Homo sapiens, UniProt P20813, K262R/Y226H); experiment: Isothermal titration calorimetry; assay type: binding; details: 25 °C
T1 sequence (P20813 with tags, fused parts or gaps Y226H/K262R limits assumed): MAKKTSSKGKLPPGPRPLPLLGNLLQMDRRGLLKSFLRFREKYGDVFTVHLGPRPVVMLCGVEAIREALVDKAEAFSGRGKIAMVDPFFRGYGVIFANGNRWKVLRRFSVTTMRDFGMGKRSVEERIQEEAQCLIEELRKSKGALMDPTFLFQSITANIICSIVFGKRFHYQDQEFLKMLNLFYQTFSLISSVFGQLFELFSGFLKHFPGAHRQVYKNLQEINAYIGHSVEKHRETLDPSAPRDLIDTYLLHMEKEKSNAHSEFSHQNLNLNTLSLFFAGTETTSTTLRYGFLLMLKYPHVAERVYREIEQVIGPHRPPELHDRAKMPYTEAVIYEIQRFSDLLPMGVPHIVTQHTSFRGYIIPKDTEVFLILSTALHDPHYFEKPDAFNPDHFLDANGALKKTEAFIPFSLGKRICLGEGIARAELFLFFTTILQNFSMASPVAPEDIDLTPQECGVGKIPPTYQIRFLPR

[2] = molecular target: T2, Cytochrome P450 2A6 (Homo sapiens, UniProt P11509); experiment: Spectral binding titration; details: read-out: Ks (spectral dissociation constant), 25 °C, mean (SD)
T2 sequence (P11509 with tags, fused parts or gaps limits assumed): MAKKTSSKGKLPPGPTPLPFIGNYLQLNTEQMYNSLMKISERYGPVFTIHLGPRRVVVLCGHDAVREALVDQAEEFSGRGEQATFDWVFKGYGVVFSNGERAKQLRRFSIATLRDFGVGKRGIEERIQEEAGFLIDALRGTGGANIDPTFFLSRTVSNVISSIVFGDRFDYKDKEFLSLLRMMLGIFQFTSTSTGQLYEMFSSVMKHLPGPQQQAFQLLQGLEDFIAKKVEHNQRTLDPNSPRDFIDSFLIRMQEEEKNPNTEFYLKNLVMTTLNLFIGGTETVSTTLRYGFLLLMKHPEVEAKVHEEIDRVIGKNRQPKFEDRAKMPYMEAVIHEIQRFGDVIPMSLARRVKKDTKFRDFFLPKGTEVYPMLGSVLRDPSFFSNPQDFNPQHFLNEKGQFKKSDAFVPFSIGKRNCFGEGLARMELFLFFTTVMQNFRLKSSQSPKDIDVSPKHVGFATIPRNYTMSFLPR

[3] = system: 2B6; experiment: Maximal binding affinity for 2B6 predicted from logP; design: species or system human; details: 298 K, based solely on enthalpy of desolvation, −1.364×logP
[4] = molecular target: T2, Cytochrome P450 2A6; experiment: Isothermal titration calorimetry; assay type: binding; details: 25 °C
[5] = molecular target: T1, Cytochrome P450 2B6; experiment: Spectral binding titration; details: for Kd: mean (SD)
In short: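 Human 2B6 (Y226H/K262R), co-expressed with GroEL/ES in E. coli JM109 and purified by Ni-NTA then CM-Sepharose; P450 quantified by reduced CO difference spectra. Titrated at 25 °C with stirring in 50 mM K-phosphate pH 7.4, 500 mM NaCl, 1 mM EDTA, 1 mM TCEP. Ligand was added from acetone (<1% final) and 350–700 nm spectra were recorded. High-spin fraction was derived by PCA against spin-state standards. KS came from a tight-binding fit, or a Hill fit for one ligand.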

[6] = system: 2B6; details: cited from earlier work

Compound: (+)-α-Pinene
KD (KA^−1 from ITC) ([1]; mean (SD)): 0.22 (0.17) 10^−6 M
Kd ([1]; ITC): ~220 nM
Kd [2]: 34200 nM
maximal binding affinity predicted from logP [3]: ~ −6 kcal/mol
KD (KA^−1 from ITC) ([4]; mean (SD)): 0.17 (0.05) 10^−6 M
Kd ([4]; ITC): ~170 nM
Kd ([5]; read-out: Ks (spectral dissociation constant), spectral titration, 25 °C, 2B6): 380 nM

KD (KA^−1 from ITC) ([1]; mean (SD)): 1.82 (0.61) 10^−6 M
ΔG ([1]; ITC, mean (SD)): −7.5 (1.4) kcal/mol
ΔS ([1]; ITC, mean (SD)): 3.2 (2.3) cal/mol/K
ΔH ([1]; ITC, mean (SD) of at least three experiments): −6.3 (2.2) kcal/mol
spectral shift upon binding ([5]; 2B6, increase at 390 nm, decrease at 417 nm): Type I spectral shift
Kd ([5]; read-out: Ks measured using the Hill equation giving the S50, spectral titration, 2B6, Hill equation, n=2): 1600 nM
ΔFh (maximal increase in fraction of high-spin P450) ([5]; spectral titration, 25 °C, 2B6): 42.5 ± 3.4% and 42.5 (3.4) %
Compound: CC1=CCC2C(C1)C2(C)C (single isomer, unassigned; (+)) [(+)-3-carene]

Compound: COC(=O)[C@H](c1ccccc1Cl)N1CCc2sccc2C1 [clopidogrel]
change in the fraction of high-spin P450 [6]: 2 – 4%

Compound: Clc1ccccc1CN1CCc2sccc2C1 [ticlopidine]
change in the fraction of high-spin P450 [6]: 2 – 4%
